Assay results from ChEMBL document CHEMBL1153551, “Resveratrol modulates phagocytosis of bacteria through an NF-kappaB-dependent gene program” (Antimicrob Agents Chemother, 2008).
Active and inactive are the calls of the source.

Assays:
THP-1 [1] = test: Inhibition of phagocytosis of FITC-conjugated Escherichia coli K12 in human THP1 cells using trypan blue staining after 20 mins by flow cytometry; type: functional, cell-based
How it was run: (§1)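 Serum-free THP-1 or RAW264.7 cells were treated 1 h with resveratrol, then incubated 0, 20, 40, 60 or 80 min with heat-killed FITC-E. coli at 1:100 cell:bacterium. Outer fluorescence was quenched with 0.2% trypan blue and cells fixed in 1% paraformaldehyde. Internalized fluorescence was read as flow cytometry MFI; mean and SD of triplicates.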

THP-1 [2] = test: Inhibition of FSL-1-induced increase in phagocytosis of FITC-conjugated Staphylococcus aureus 209P in human THP1 cells using trypan blue staining after 20 mins by flow cytometry; type: functional, cell-based
How it was run: (§2)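 THP-1 or RAW264.7 cells (1 × 10⁶/ml) were pretreated 24 h with FSL-1 (0, 1, 10, 100 nM), washed, then given resveratrol (10, 50, 100 μM) for 1 h serum-free. Heat-killed FITC-E. coli (1:10) or FITC-S. aureus (1:100) followed. Surface fluorescence was quenched with 0.2% trypan blue and cells fixed in 1% paraformaldehyde. Flow cytometry mean fluorescence intensity, triplicates.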

THP-1 [3] = test: Inhibition of FSL1-induced upregulation of dectin-1 mRNA expression in human THP1 cells at 100 uM after 1 hr by RT-PCR; type: functional, cell-based
How it was run: (§3)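 Serum-free THP-1 cells primed 24 h with 100 nM FSL-1 were given 100 μM resveratrol or 0.1% DMSO for 1 h. Total RNA from 5 × 10⁶ cells was reverse-transcribed with oligo(dT) and PCR-amplified for MSR1, CD36, DC-SIGN and Dectin-1 (30 cycles) with β-actin as reference (25 cycles). Products were resolved on 3% agarose with ethidium bromide.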

HEK293 [4] = test: Inhibition of DC-SIGN expression in HEK293 cells expressing DC-SIGN at 100 uM by Western blot analysis; type: functional, cell-based; settings: Homo sapiens
How it was run: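 293/DC-SIGN cells (1 × 10⁷ per 10-cm dish, DMEM complete medium, 16 h) were washed and exposed to 100 μM resveratrol for 0, 30, 60, 90 or 120 min. Lysates in SDS sample buffer with protease inhibitors were boiled and run on 10% SDS-PAGE, then blotted to nitrocellulose. Probes were anti-DC-SIGN or anti-β-actin mAb (4°C overnight), then HRP anti-mouse IgG.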

THP-1 [5] = test: Inhibition of FSL-1-induced increase in phagocytosis of FITC-conjugated Escherichia coli K12 in human THP1 cells using trypan blue staining after 20 mins by flow cytometry; type: functional, cell-based; how it was run: as §2
RAW264.7 [6] = test: Inhibition of phagocytosis of FITC-conjugated Staphylococcus aureus 209P in mouse RAW264.7 cells assessed as reduction in ratio of number of bacterial cells to phagocytes using trypan blue staining by flow cytometry; type: functional, cell-based
How it was run: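 THP-1 or RAW264.7 cells received resveratrol for 1 h serum-free, then a range of doses of heat-killed FITC-E. coli or FITC-S. aureus. Trypan blue (0.2%) quenched bound bacteria and 1% paraformaldehyde fixed the cells. Flow cytometry MFI of internalized bacteria was plotted against bacterial dose; triplicates.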

HEK293 [7] = test: Inhibition of FSL1-induced NF-kappaB activation in HEK293 cells expressing TLR2 pretreated for 1 hr before 6 hrs-FSL1 stimulation by luciferase reporter gene assay; type: cell-based; settings: Homo sapiens
How it was run: (§4)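 293/TLR2 cells (1 × 10⁵/well) were transfected with 50 ng pNF-κB-Luc, 5 ng pRL-TK and 445 ng pcDNA3. After 24 h they were pretreated 1 h with resveratrol, then stimulated 6 h serum-free with FSL-1 (1, 10, 100 nM) or heat-killed E. coli or S. aureus (1:1, 1:10, 1:100). Dual luciferase readout, triplicates.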

THP-1 [8] = test: Inhibition of FSL1-induced upregulation of DC-SIGN mRNA expression in human THP1 cells at 100 uM after 1 hr by RT-PCR; type: functional, cell-based; how it was run: as §3
THP-1 [9] = test: Inhibition of heat killed Staphylococcus aureus 209P-induced TNF alpha production in human THP1 cells at 1 to 100 uM after 6 hrs by ELISA; type: functional, cell-based
How it was run: (§5)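 THP-1 or RAW264.7 cells (1 × 10⁶/well, 16 h) were washed and pretreated 1 h with resveratrol. Serum-free stimulation with heat-killed E. coli or S. aureus at 1:100 followed for 0, 2, 4 or 6 h. TNF-α in supernatants (400 × g spin) was measured by ELISA: human kit for THP-1, mouse kit for RAW264.7. Triplicates.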

THP-1 [10] = test: Inhibition of FSL1-induced upregulation of CD36 mRNA expression in human THP1 cells at 100 uM after 1 hr by RT-PCR; type: functional, cell-based; how it was run: as §3
RAW264.7 [11] = test: Inhibition of heat killed Escherichia coli K12-induced TNF alpha production in mouse RAW264.7 cells at 1 to 100 uM after 6 hrs by ELISA; type: functional, cell-based; how it was run: as §5
HEK293 [12] = test: Inhibition of phagocytosis of heat killed FITC-conjugated Escherichia coli K12 in HEK293 at 100 uM by after 1 hr; type: functional, cell-based; settings: Homo sapiens
How it was run: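 293/DC-SIGN cells (5 × 10⁵/ml) were plated the day before, washed and treated 1 h with resveratrol. Heat-killed FITC-E. coli or S. aureus were added for 1 h at various cell:bacterium ratios. Trypan blue (0.2%) quenched surface fluorescence and 1% paraformaldehyde fixed the cells. Flow cytometry MFI, triplicates.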

THP-1 [13] = test: Inhibition of FSL-1-induced increase in phagocytosis of FITC-conjugated Escherichia coli K12 in human THP1 cells assessed as reduction in number of cells phagocytosing bacteria per cell after 1 hr by CLSM; type: functional, cell-based
How it was run: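 THP-1 cells (1 × 10⁶/ml) were held 24 h with or without 100 nM FSL-1, washed, then given 100 μM resveratrol or 0.1% DMSO for 1 h. Heat-killed FITC-E. coli (1:100) was added for 1 h, cells were stained with concanavalin A, fixed in 3% paraformaldehyde and imaged by confocal microscopy. Readouts: particles per cell among 3,500 cells; % cells with bacteria per field (>100 cells), 25 fields.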

RAW264.7 [14] = test: Inhibition of FSL-1-induced increase in phagocytosis of FITC-conjugated Escherichia coli K12 in mouse RAW264.7 cells using trypan blue staining after 20 mins by flow cytometry; type: functional, cell-based; how it was run: as §2
HEK293 [15] = test: Inhibition of heat killed Staphylococcus aureus 209P-induced NF-kappaB activation in HEK293 cells expressing TLR2 pretreated for 1 hr before 6 hrs heat killed bacterial stimulation by luciferase reporter gene assay; type: cell-based; settings: Homo sapiens; how it was run: as §4
THP-1 [16] = test: Inhibition of heat killed Escherichia coli K12-induced TNF alpha production in human THP1 cells at 1 to 100 uM after 6 hrs by ELISA; type: functional, cell-based; how it was run: as §5
THP-1 [17] = test: Inhibition of phagocytosis of FITC-conjugated Staphylococcus aureus 209P in human THP1 cells using trypan blue staining after 80 mins by flow cytometry; type: functional, cell-based
RAW264.7 [18] = test: Inhibition of phagocytosis of FITC-conjugated Escherichia coli K12 in mouse RAW264.7 cells using trypan blue staining after 60 mins by flow cytometry; type: functional, cell-based; how it was run: as §1
THP-1 [19] = test: Inhibition of FSL1-induced upregulation of MSR1 mRNA expression in human THP1 cells at 100 uM after 1 hr by RT-PCR; type: functional, cell-based; how it was run: as §3
THP-1 [20] = test: Inhibition of phagocytosis of FITC-conjugated Staphylococcus aureus 209P in human THP1 cells using trypan blue staining after 20 mins by flow cytometry; type: functional, cell-based
RAW264.7 [21] = test: Inhibition of phagocytosis of FITC-conjugated Staphylococcus aureus 209P in mouse RAW264.7 cells using trypan blue staining after 40 mins by flow cytometry; type: functional, cell-based

Measured: Activity

Oc1ccc(/C=C/c2cc(O)cc(O)c2)cc1
active: THP-1 [1] Dose-dependent effect | THP-1 [2] Dose-dependent effect | THP-1 [3] | HEK293 [4] | THP-1 [5] Dose-dependent effect | RAW264.7 [6] | HEK293 [7] Dose-dependent effect | THP-1 [8] | THP-1 [9] | THP-1 [10] | RAW264.7 [11] | HEK293 [12] Dose-dependent effect | THP-1 [13] | RAW264.7 [14] Dose-dependent effect | HEK293 [15] | THP-1 [16] | THP-1 [17] Dose-dependent effect | RAW264.7 [18] Dose-dependent effect | THP-1 [19] | THP-1 [20] Dose-dependent effect | RAW264.7 [21] Dose-dependent effect
